Data on 3 compounds can be found in ChEMBL document CHEMBL1151453, “Subinhibitory concentrations of azithromycin decrease nontypeable Haemophilus influenzae biofilm formation and Diminish established biofilms” (2008).

Converted amounts (≈) assume the structure as drawn. The source made the active and inactive calls. No cut-off for these calls is given here.

The subject of assay [1] is Haemophilus influenzae. Kind of assay: Antimicrobial activity against nontypeable Haemophilus influenzae isolate 2019 expressing GFP isolated from patient with COPD assessed as inhibition biofilm formation at 0.25 ug/mL after 2 days. Format: functional, organism-based. The essentials: (§1)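 Flow cell: GFPmut3-expressing strain 2019 (kanamycin selection before inoculation) grown under a glass coverslip at 37°C. Medium was 1% BHI with NAD and hemin (1% final) in 150 mM NaCl, flowing at 0.08 ml/min, with or without antibiotic. Established-biofilm arm: no drug days 0–2, then drug days 2–4. Confocal imaging; biomass and maximal thickness by COMSTAT; n = 3.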

Assay [2] concerns Haemophilus influenzae. In words: Antimicrobial activity against nontypeable Haemophilus influenzae isolate 2019 expressing GFP isolated from patient with COPD assessed as maximal doubling time at 0.125 ug/mL using flow cell culture after 24 hrs. Format: functional. The method, boiled down: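 Growth curves: overnight strain 2019 culture, 1 ml diluted into 24 ml supplemented BHI (starting OD600 <0.050), antibiotic 0.03–2 μg/ml. Shaken at 37°C, OD600 read hourly. Maximal doubling time taken from the curves. Also repeated in flow-cell medium (1% supplemented BHI in 150 mM NaCl).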

For assay [3], the system named is Haemophilus influenzae. Kind of assay: Antimicrobial activity against nontypeable Haemophilus influenzae isolate 2019 expressing GFP isolated from patient with COPD assessed as growth inhibition at 0.125 ug/mL […]. Format: functional, organism-based.
Assay [4] relates to Haemophilus influenzae. Kind of assay: Antimicrobial activity against nontypeable Haemophilus influenzae isolate 2019 expressing GFP isolated from patient with COPD by broth microdilution method. Type of assay: functional. The method, boiled down: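 MIC for strain 2019 carrying pRSM2211, by CLSI broth microdilution, done in a clinical microbiology laboratory.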
The subject of assay [5] is Haemophilus influenzae. In words: Antimicrobial activity against nontypeable Haemophilus influenzae isolate 2019 expressing GFP isolated from patient with COPD assessed as decrease biofilm formation at 0.125 ug/mL after 2 days using flow cell culture relative to control. Format: functional, organism-based. The method, boiled down: (§2)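 Flow cell: GFPmut3-expressing strain 2019 (pRSM2211, kanamycin selection before inoculation) attached under a glass coverslip. Medium: 1% BHI with NAD and hemin ([…]) in 150 mM NaCl, 0.08 ml/min flow, 37°C. Antibiotic at 0.125 μg/ml, either from inoculation or added after 2 days. Confocal imaging; biomass and maximal thickness by COMSTAT (n = 3).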

For assay [6], the system named is Haemophilus influenzae. In words: Antimicrobial activity against nontypeable Haemophilus influenzae isolate 2019 expressing GFP isolated from patient with COPD assessed as decrease biomass of biofilm at 0.125 ug/mL after 2 days using flow cell culture relative to control. Type of assay: functional, organism-based. The essentials:
as §2

Assay [7] has as its system Haemophilus influenzae. Kind of assay: Antimicrobial activity against nontypeable Haemophilus influenzae isolate 2019 expressing GFP isolated from patient with COPD assessed as decrease maximal thickness of biofilm at 0.125 ug/mL after 2 days using flow cell culture relative to control. Type of assay: functional, organism-based. The essentials:
as §2

The test system of assay [8] is Haemophilus influenzae. Kind of assay: Antimicrobial activity against nontypeable Haemophilus influenzae isolate 2019 expressing GFP isolated from patient with COPD assessed as decrease in biomass of biofilm in 2 days established biofilm at 0.125 ug/mL after 4 days using flow cell culture. Type of assay: functional, organism-based. The method, boiled down: as §2

Assay [9] concerns Haemophilus influenzae. Kind of assay: Antimicrobial activity against nontypeable Haemophilus influenzae isolate 2019 expressing GFP isolated from patient with COPD assessed as decrease in maximum thickness of biofilm in 2 days established biofilm at 0.125 ug/mL after 4 days using flow cell culture. Type of assay: functional, organism-based. The method, boiled down: as §2
In assay [10] the test system is Haemophilus influenzae. In words: Antimicrobial activity against nontypeable Haemophilus influenzae isolate 2019 expressing GFP isolated from patient with COPD assessed as decrease in biomass of biofilm at 0.125 ug/mL incubated for 2 days measured after day 4 using flow cell culture. Type of assay: functional, organism-based. The essentials: as §2
Assay [11] relates to Haemophilus influenzae. Kind of assay: Antimicrobial activity against nontypeable Haemophilus influenzae isolate 2019 expressing GFP isolated from patient with COPD assessed as decrease in maximal thickness of biofilm at 0.125 ug/mL incubated for 2 days measured after days 4 using flow cell culture. Format: functional, organism-based. The essentials:
as §2

The test system of assay [12] is Haemophilus influenzae. In words: Antimicrobial activity against nontypeable Haemophilus influenzae isolate 2019 expressing GFP isolated from patient with COPD assessed as decrease in biofilm formation at 0.125 ug/mL treated for 4 days measured on day 2 to 4 using flow cell culture. Format: functional, organism-based. The essentials:
as §2

In assay [13] the test system is Haemophilus influenzae. Kind of assay: Antimicrobial activity against nontypeable Haemophilus influenzae isolate 2019 expressing GFP isolated from patient with COPD assessed as decrease in established biofilm formation at 0.125 ug/mL treated for 4 days measured on day 2 to 4 using flow cell culture. Type of assay: functional, organism-based. The method, boiled down: as §2

The test system of assay [14] is Haemophilus influenzae. Kind of assay: Antimicrobial activity against azithromycin-resistant nontypeable Haemophilus influenzae isolate S34 assessed as inhibition of biofilm formation at >64 ug/mL. Type of assay: functional, organism-based. The essentials: (§3)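 Static-culture biofilm: mid-log-phase bacteria in BHI broth with 10 μg/ml hemin and 10 μg/ml NAD, azithromycin 0.06 to 64 μg/ml, flat-bottom polystyrene 96-well plates, 37°C. Planktonic growth read hourly as A490 over the first 7 h. Biomass at the air-liquid interface stained with crystal violet at 24 h, same wells. Representative data, n = 3.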

Assay [15] has as its system Haemophilus influenzae. In words: Antimicrobial activity against azithromycin-resistant nontypeable Haemophilus influenzae isolate S43 assessed as inhibition of biofilm formation at >64 ug/mL. Format: functional, organism-based. The method, boiled down: as §3
Assay [16] deals with Haemophilus influenzae. In words: Antimicrobial activity against azithromycin-resistant nontypeable Haemophilus influenzae isolate S44 assessed as inhibition of biofilm formation at >64 ug/mL. Format: functional, organism-based. The method, boiled down:
as §3

For assay [17], the system named is Haemophilus influenzae. In words: Antimicrobial activity against azithromycin-resistant nontypeable Haemophilus influenzae isolate S61 assessed as inhibition of biofilm formation at >64 ug/mL. Format: functional, organism-based. The method, boiled down:
as §3

The subject of assay [18] is Haemophilus influenzae. In words: Antimicrobial activity against nontypeable Haemophilus influenzae isolate 2019 expressing GFP isolated from patient with COPD assessed as inhibition of biofilm formation at 0.25 ug/ml after 7 hrs using crystal violet. Type of assay: functional, organism-based.
For assay [19], the system named is Haemophilus influenzae. In words: Antimicrobial activity against azithromycin-resistant nontypeable Haemophilus influenzae isolate S52 assessed as inhibition of biofilm formation at 8 ug/mL after 7 hrs using crystal violet. Type of assay: functional, organism-based.
Assay [20] has as its system Haemophilus influenzae. Kind of assay: Antimicrobial activity against azithromycin-resistant nontypeable Haemophilus influenzae isolate S53 assessed as inhibition of biofilm formation at 16 ug/mL after 7 hrs using crystal violet. Type of assay: functional, organism-based.
Assay [21] relates to Haemophilus influenzae. In words: Antimicrobial activity against azithromycin-resistant nontypeable Haemophilus influenzae isolate S57 assessed as inhibition of biofilm formation at 64 ug/mL after 7 hrs using crystal violet. Format: functional, organism-based.
Assay [22] concerns Haemophilus influenzae. In words: Antimicrobial activity against nontypeable Haemophilus influenzae isolate 2019 expressing GFP isolated from patient with COPD assessed as viability at 0.125 ug/mL after 2 days using flow cell culture. Type of assay: functional, organism-based. The method, boiled down:
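Flow-cell biofilms of GFP-expressing strain 2019 grown 2 days with or without 0.125 μg/ml antibiotic, then stained with propidium iodide for 15 min.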

Assay [23] has as its system Haemophilus influenzae. Kind of assay: Antimicrobial activity against nontypeable Haemophilus influenzae isolate 2019 expressing GFP isolated from patient with COPD assessed as viability at 0.125 ug/mL incubated for 2 days measured on day 4 using flow cell culture. Type of assay: functional, organism-based.
The test system of assay [24] is Haemophilus influenzae. In words: Antimicrobial activity against nontypeable Haemophilus influenzae isolate 2019 expressing GFP isolated from patient with COPD assessed as maximal doubling time at 0.25 ug/mL using flow cell culture after 24 hrs. Type of assay: functional, organism-based.
In assay [25] the test system is Haemophilus influenzae. In words: Antimicrobial activity against nontypeable Haemophilus influenzae isolate 2019 expressing GFP isolated from patient with COPD assessed as growth inhibition at 0.25 ug/mL using static culture after 24 hrs. Format: functional, organism-based.
The test system of assay [26] is Haemophilus influenzae. In words: Antimicrobial activity against nontypeable Haemophilus influenzae isolate 2019 expressing GFP isolated from patient with COPD by […] assay. Type of assay: functional, organism-based. The essentials:
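MIC for strain 2019 carrying pRSM2211 determined by CLSI broth microdilution and Etest, performed by a hospital clinical microbiology laboratory.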

Assay [27] concerns Haemophilus influenzae. In words: Antimicrobial activity against nontypeable Haemophilus influenzae isolate 2019 expressing GFP isolated from patient with COPD assessed as decrease in biofilm formation at 8 ug/mL after 2 days. Type of assay: functional, organism-based. The essentials:
as §1

The subject of assay [28] is Haemophilus influenzae. In words: Antimicrobial activity against nontypeable Haemophilus influenzae isolate 2019 expressing GFP isolated from patient with COPD assessed as decrease in biomass of biofilm at 16 ug/mL after 2 days. Type of assay: functional, organism-based. The essentials: as §1
For assay [29], the system named is Haemophilus influenzae. Kind of assay: Antimicrobial activity against nontypeable Haemophilus influenzae isolate 2019 expressing GFP isolated from patient with COPD assessed as decrease in maximal thickness of biofilm at 16 ug/mL after 2 days. Type of assay: functional, organism-based. The method, boiled down: as §1
The subject of assay [30] is Haemophilus influenzae. In words: Antimicrobial activity against nontypeable Haemophilus influenzae isolate 2019 expressing GFP isolated from patient with COPD assessed as decrease in biomass of biofilm at 0.25 ug/mL after 2 days. Format: functional, organism-based. The method, boiled down:
as §1

The subject of assay [31] is Haemophilus influenzae. In words: Antimicrobial activity against nontypeable Haemophilus influenzae isolate 2019 expressing GFP isolated from patient with COPD assessed as decrease in maximal thickness of biofilm at 0.25 ug/mL after 2 days. Type of assay: functional, organism-based. The method, boiled down:
as §1

For assay [32], the system named is Haemophilus influenzae. Kind of assay: Antimicrobial activity against nontypeable Haemophilus influenzae isolate 2019 expressing GFP isolated from patient with COPD assessed as decrease in biomass of biofilm at 0.25 ug/mL after 4 days. Type of assay: functional, organism-based. The essentials: as §1
Assay [33] concerns Haemophilus influenzae. In words: Antimicrobial activity against nontypeable Haemophilus influenzae isolate 2019 expressing GFP isolated from patient with COPD assessed as decrease in maximal thickness of biofilm at 0.25 ug/mL after 4 days. Type of assay: functional, organism-based. The essentials:
as §1

The test system of assay [34] is Haemophilus influenzae. In words: Antimicrobial activity against nontypeable Haemophilus influenzae isolate 2019 expressing GFP isolated from patient with COPD assessed as decrease in biomass of 2 days established biofilm measured on day 4 using flow cell culture. Type of assay: functional, organism-based. The method, boiled down:
as §1

On to `CC[C@H]1OC(=O)[C@H](C)[C@@H](O[C@H]2C[C@@](C)(OC)[C@@H](O)[C@H](C)O2)[C@H](C)[C@@H](O[C@@H]2O[C@H](C)C[C@H](N(C)C)[C@H]2O)[C@](C)(O)C[C@@H](C)C(=O)[C@H](C)[C@@H](O)[C@]1(C)O`, for which the result in [1] was inactive.

`CC[C@H]1OC(=O)[C@H](C)[C@@H](O[C@H]2C[C@@](C)(OC)[C@@H](O)[C@H](C)O2)[C@H](C)[C@@H](O[C@@H]2O[C@H](C)C[C@H](N(C)C)[C@H]2O)[C@](C)(O)C[C@@H](C)CN(C)[C@H](C)[C@@H](O)[C@]1(C)O` [AZITHROMYCIN]: the Activity in assay [2] came to 44 min. For the same compound, the outcome in assay [3], in [10], in assay [11], in [22] and in assay [23] was inactive. In assay [4], this compound came in with an MIC of 0.5 µg/mL (≈ 0.668 µM). The result in assay [5], in [6], in assay [7], in assay [8], in assay [9] and in assay [12] was Active. Also, the result in assay [13], in [14], in assay [15], in [16], in [17] and in [18] was Active. For the same compound, the result in assay [19], in [20] and in assay [21] was Active.

Regarding GENTAMICIN, the Activity is 51 min in assay [24] and “Dose-dependent effect” in assay [34]. In addition, the outcome in assay [25], in assay [1], in [27], in [28] and in assay [29] was Active. Besides, in assay [26], the MIC amounted to 2 µg/mL. Besides, the outcome in assay [30], in assay [31], in assay [32] and in assay [33] was inactive.
